Consider 14 compounds from ChEMBL document CHEMBL2396608, “Thiazolylaminomannosides as potent antiadhesives of type 1 piliated Escherichia coli isolated from Crohn's disease patients” (J Med Chem, 2013).

Assay [1] relates to Escherichia coli. The assay is described as follows: Antiadhesive activity against type-1 piliated adherent-invasive Escherichia coli LF82 assessed as inhibition of guinea pig erythrocyte hemagglutination relative to heptylmannoside. The format is functional. The essentials: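 LF82 grown statically overnight in LB at 37 °C and washed three times in ice-cold PBS. Twofold compound dilutions, starting at 1 mM, made in 20 mM HEPES pH 7.4, 150 mM NaCl. Added 25 μL bacteria, then 50 μL guinea pig erythrocytes at 5%. Overnight on ice before read-out.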

Assay [2] concerns the target Type 1 fimbrin D-mannose specific adhesin (Escherichia coli K-12) (UniProt P08191). The assay is described as follows: Binding affinity to Escherichia coli FimH assessed as decrease in RNaseB binding after 1 hr by competitive ELISA. The essentials: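 Wells coated with RNaseB in bicarbonate buffer pH 9.6, overnight at 4 °C. Blocked with 3% BSA in PBST, 2 h at 37 °C. Inhibitors in PBST plus FimH at 0.07 μM, 1 h at room temperature. Detection used rabbit anti-FimH (1:2500, 1 h), then HRP anti-rabbit (1:5000, 1 h), then TMB for 2–5 min in the dark, stopped with 1N H₂SO₄. Absorbance read at 450 nm.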

The subject of assay [3] is Escherichia coli. The assay can be described thus: Antiadhesive activity against type-1 piliated adherent-invasive Escherichia coli LF82 assessed as decrease in residual bacterial adhesion to colonic tissue isolated from FVB/N transgenic mouse expressing human CEACAM6 at 0.1 umol after 1 hr relative to control. The format is functional. The essentials:
(§1)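 Colons from 10–12-week-old FVB/N CEABAC10 mice (human CEACAM6 transgenic; anesthetized, killed by cervical dislocation) split into four loops. Each loop was injected with 100 μL holding 2 × 10⁵ LF82 with or without inhibitor at 0.01, 0.1, 1 or 10 μmol, then held 1 h at 37 °C, 5% CO₂. Loops were opened, washed four times in PBS, homogenized and plated on LB agar with ampicillin 100 μg/mL and erythromycin 20 μg/mL. CFU normalized to untreated (100%); n = 5–8 mice, means SEM.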

In assay [4] the test system is Escherichia coli. The assay is described as follows: Antiadhesive activity against type-1 piliated adherent-invasive Escherichia coli LF82 assessed as inhibition of bacterial adhesion to human T84 cells overexpressing CEACAM6 at 0.1 to 100 uM incubated for 1 hr prior to infection measured after 3 hrs relative to heptylmannoside. The format is functional.
Assay [5] deals with Escherichia coli. The assay can be described thus: Antiadhesive activity against type-1 piliated adherent-invasive Escherichia coli LF82 assessed as residual bacterial adhesion to human T84 cells overexpressing CEACAM6 at 0.1 uM incubated for 1 hr prior to infection measured after 3 hrs relative to control. The assay is classed as functional. The essentials: (§2)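 T84 cells seeded at 1.5 × 10⁵ cells/well and grown 48 h at 37 °C under 5% CO₂. Washed monolayers pretreated 1 h with inhibitor at final 0.1, 1, 10 or 100 μM (α-D-mannose 100–50000 μM), then infected 3 h with LB-grown LF82 at MOI 10 with inhibitor present. Cells lysed in 1% Triton X-100; CFU counted on LB agar. Residual adhesion given as % of untreated (means SEM).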

Assay [6] deals with Escherichia coli. The assay can be described thus: Antiadhesive activity against type-1 piliated adherent-invasive Escherichia coli LF82 assessed as residual bacterial adhesion to human T84 cells overexpressing CEACAM6 at 1 uM incubated for 1 hr prior to infection measured after 3 hrs relative to control. The assay is classed as functional. The essentials:
as §2

Assay [7] deals with Escherichia coli. The assay is described as follows: Ratio of compound activity to D-mannose activity for prevention of Escherichia coli LF82 adhesion to colonic tissue isolated from FVB/N transgenic mouse expressing human CEACAM6. The assay is classed as functional.
Assay [8] deals with Escherichia coli. The assay is described as follows: Antiadhesive activity against type-1 piliated adherent-invasive Escherichia coli LF82 assessed as inhibition of bacterial adhesion to colonic tissue isolated from FVB/N transgenic mouse expressing human CEACAM6 after 1 hr. The format is functional, organism-based. The method in brief:
as §1

The test system of assay [9] is Escherichia coli. The assay is described as follows: Antiadhesive activity against type-1 piliated adherent-invasive Escherichia coli LF82 assessed as inhibition of bacterial adhesion to human T84 cells overexpressing CEACAM6 incubated for 1 hr prior to infection measured after 3 hrs. The format is functional, organism-based. The method in brief:
as §2

Assay [10] relates to Escherichia coli. The assay is described as follows: Antiadhesive activity against type-1 piliated adherent-invasive Escherichia coli LF82 assessed as decrease in residual bacterial adhesion to colonic tissue isolated from FVB/N transgenic mouse expressing human CEACAM6 at 10 umol after 1 hr relative to control. The assay is classed as functional. The method in brief:
as §1

Assay [11] deals with Escherichia coli. The assay can be described thus: Antiadhesive activity against type-1 piliated adherent-invasive Escherichia coli LF82 assessed as residual bacterial adhesion to human T84 cells overexpressing CEACAM6 at 1000 uM incubated for 1 hr prior to infection measured after 3 hrs relative to control. The format is functional. The essentials:
as §2

Assay [12] concerns the target Type 1 fimbrin D-mannose specific adhesin (Escherichia coli K-12, UniProt P08191). The assay is described as follows: Binding affinity to Escherichia coli FimH assessed as dissociation constant by ITC analysis.
In assay [13] the test system is Escherichia coli. The assay is described as follows: Antiadhesive activity against type-1 piliated adherent-invasive Escherichia coli LF82 assessed as residual bacterial adhesion to human T84 cells overexpressing CEACAM6 at 10 uM incubated for 1 hr prior to infection measured after 3 hrs relative to control. The format is functional. The essentials: as §2

Calls of active or inactive are those of the source. The rule behind the calls is not given here.

Type 1 fimbrin D-mannose specific adhesin (Escherichia coli K-12), sequence (P08191 whole entry): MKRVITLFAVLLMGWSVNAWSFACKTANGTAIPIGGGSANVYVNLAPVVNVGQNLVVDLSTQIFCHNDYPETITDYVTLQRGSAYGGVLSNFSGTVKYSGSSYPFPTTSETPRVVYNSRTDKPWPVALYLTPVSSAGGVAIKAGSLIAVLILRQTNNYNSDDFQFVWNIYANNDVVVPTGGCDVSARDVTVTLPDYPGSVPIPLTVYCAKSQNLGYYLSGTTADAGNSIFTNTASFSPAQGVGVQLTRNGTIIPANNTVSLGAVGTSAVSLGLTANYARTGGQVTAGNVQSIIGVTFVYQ
Type 1 fimbrin D-mannose specific adhesin, sequence (P08191 whole entry): as above

As for `O=C(c1ccccc1)c1cnc(N[C@H]2O[C@H](CO)[C@@H](O)[C@H](O)[C@@H]2O)s1`, the “fold change (FC)” value with Escherichia coli [1] came out at 0.4. For the same compound, the Activity result in assay [2] is “Dose-dependent effect”.

For the compound `O=C(c1cnc(N[C@H]2O[C@H](CO)[C@@H](O)[C@H](O)[C@@H]2O)s1)C12CC3CC(CC(C3)C1)C2`, in the assay on Escherichia coli [1], the “fold change (FC)” value is 0.3. Besides, the Activity entry in [2] is “Dose-dependent effect”.

As to `Cc1nc(-c2cnccn2)sc1C(=O)c1cnc(N[C@H]2O[C@H](CO)[C@@H](O)[C@H](O)[C@@H]2O)s1`, the Activity in the assay on Escherichia coli [3] is 65%; with Escherichia coli [5] it was 57.6%; in the assay with Escherichia coli [6], 14%; in assay [2], “Dose-dependent effect”. For the same compound, the “fold change (FC)” value in the assay on Escherichia coli [4] is reported as 0.01; in the assay with Escherichia coli [1], 0.2. For the same compound, the Ratio with Escherichia coli [7] is 10. Moreover, the inhibition result in the assay with Escherichia coli [8] and in the assay with Escherichia coli [9] was “Dose-dependent effect” in each case.

As for `O=C(c1ccsc1)c1cnc(N[C@H]2O[C@H](CO)[C@@H](O)[C@H](O)[C@@H]2O)s1`, the “fold change (FC)” value in the assay on Escherichia coli [1] is 0.3. Further, the Activity result in assay [2] was “Dose-dependent effect”.

For `O=C(c1ccc([N+](=O)[O-])cc1)c1cnc(N[C@H]2O[C@H](CO)[C@@H](O)[C@H](O)[C@@H]2O)s1`, the “fold change (FC)” value with Escherichia coli [1] is 0.7. The Activity entry in assay [2] is “Dose-dependent effect”.

Take `OC[C@H]1O[C@H](O)[C@@H](O)[C@@H](O)[C@@H]1O`: the Activity was determined as 41% with Escherichia coli [10] and 51.6% in the assay with Escherichia coli [11]. In addition, the inhibition result with Escherichia coli [8] and in the assay on Escherichia coli [9] was “Dose-dependent effect” throughout.

On to `N#Cc1ccc(C(=O)c2cnc(N[C@H]3O[C@H](CO)[C@@H](O)[C@H](O)[C@@H]3O)s2)cc1`, for which the “fold change (FC)” value in the assay on Escherichia coli [1] worked out at 0.7. In addition, in assay [2], the Activity result was “Dose-dependent effect”.

`O=C(c1cccs1)c1cnc(N[C@H]2O[C@H](CO)[C@@H](O)[C@H](O)[C@@H]2O)s1`: the “fold change (FC)” value with Escherichia coli [1] is listed as 0.1. The Activity entry in [2] was “Dose-dependent effect”.

In the case of `Cc1ccc(C(=O)c2cnc(N[C@H]3O[C@H](CO)[C@@H](O)[C@H](O)[C@@H]3O)s2)cc1`, in the assay on Escherichia coli [1], the “fold change (FC)” value worked out at 0.4. Moreover, the Activity result in assay [2] was “Dose-dependent effect”.

Turning to `CCCCCCCO[C@H]1O[C@H](CO)[C@@H](O)[C@H](O)[C@@H]1O`, the Kd in assay [12] was found to be 7 nM. For the same compound, in the assay on Escherichia coli [6], the outcome was inactive. Also, the Activity in the assay with Escherichia coli [13] was 52.4%. The inhibition result in the assay on Escherichia coli [9] was “Dose-dependent effect”.

As for `O=C(c1ccc2ccccc2c1)c1cnc(N[C@H]2O[C@H](CO)[C@@H](O)[C@H](O)[C@@H]2O)s1`, in the assay on Escherichia coli [1], the “fold change (FC)” value is listed as 2.3. For the same compound, the Activity entry in assay [2] was “Dose-dependent effect”.

With `CC(C)(C)C(=O)c1cnc(N[C@H]2O[C@H](CO)[C@@H](O)[C@H](O)[C@@H]2O)s1`, the “fold change (FC)” value with Escherichia coli [1] is 0.9. In addition, the Activity result in assay [2] was “Dose-dependent effect”.

On to `CC(=O)c1cnc(N[C@H]2O[C@H](CO)[C@@H](O)[C@H](O)[C@@H]2O)s1`, for which the “fold change (FC)” value in the assay on Escherichia coli [1] was 1.4. Also, the Activity entry in assay [2] is “Dose-dependent effect”. For the same compound, the inhibition result with Escherichia coli [9] is “Dose-dependent effect”.

Turning to `O=C(c1cnc(N[C@H]2O[C@H](CO)[C@@H](O)[C@H](O)[C@@H]2O)s1)C(F)(F)F`, the “fold change (FC)” value in the assay with Escherichia coli [1] was 1.7. In addition, the Activity entry in [2] is “Dose-dependent effect”.
